Test results: paper PMC9073098 (RSC Advances, 2019)

Assay: Absorption and fluorescence measurements
Format: physicochemical
Conditions: for Absorption maximum λmaxAb / Fluorescence quantum yield ΦF: CM : ACN (4 : 1, v/v); for Absorption maximum λmaxAb: RPMI 1640 cell medium pH 7.5, 25 °C, c = 0.6 μM; for Fluorescence quantum yield ΦF: cell medium pH 7.5, 25 °C, average of three measurements; for Extinction coefficient ε: PB : ACN (4 : 1, v/v), 10 mM phosphate buffer pH 7.5, 25 °C
Summary of the method: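 UV-Vis absorption and corrected fluorescence spectra at 25 °C in 1 cm quartz cells, ~0.5–0.6 μM dye in 10 mM phosphate buffer pH 7.5 or RPMI 1640 medium pH 7.5 (serum containing acetylcholinesterase). Excitation 532 and 710 nm. ΦF relative to ICG in methanol (0.044) and Cy3 in PBS (0.04), absorbance 0.04–0.06 at excitation. Three independent measurements averaged, reproducibility within 5%.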

| Structure (SMILES) | Absorption maximum λmaxAb [nm] | Fluorescence quantum yield ΦF [%] | Extinction coefficient ε |
| --- | --- | --- | --- |
| C[N+]1=C(C=CC2=C(OC(=O)CCCc3ccc(N(CCCl)CCCl)cc3)C(=CC=C3N(CCCCCC(=O)O)c4ccccc4C3(C)C)CCC2)C(C)(C)c2ccccc21 [IRD-CLB, 2-(2-(2-((4-(4-(bis(2-chloroethyl)amino)phenyl)butanoyl)oxy)-3-(2-(1-(5-carboxypentyl)-3,3-dimethylindolin-2-ylidene)ethylidene)cyclohex-1-en-1-yl)vinyl)-1,3,3-trimethyl-3H-indol-1-ium] | 785 | 6.3 ± 0.5 | 160 000 M^−1 × cm^−1 |
| CN1C(=CC=C2CCCC(=CC=C3N(CCCCCC(=O)O)c4ccccc4C3(C)C)C2=O)C(C)(C)c2ccccc21 [RD, 6-(3,3-Dimethyl-2-(2-(2-oxo-3-(2-(1,3,3-trimethylindolin-2-ylidene)ethylidene)cyclohexylidene)ethylidene)indolin-1-yl)hexanoic acid] | 526 | 2.6 ± 0.1 | 57 000 M^−1 × cm^−1 |
